{"source": "paper PMC11439923", "about": "(Scientific Reports, 2024)", "key": {"V-ATPase activity": {"tested_on": "V-ATPase activity", "assay": "LysoTracker Red staining", "assay_type": "cell-based, human", "settings": "Cal-27 and FaDu; 0.1 µM; 24 h", "summary_of_the_method": "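Cal-27 and FaDu plated 8 × 10^3 cells/well in black 96-well plates for 24 h. Treated 24 h with test compound (0.1, 1, 2 µM) or 0.1 µM bafilomycin A1. LysoTracker 2 h, immediate fixation in 4% paraformaldehyde 20 min, DAPI 30 min at room temperature. Lysosomal fluorescence intensity quantified by high-content imaging.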"}, "CTSD mRNA": {"tested_on": "CTSD mRNA", "assay": "Quantitative RT-PCR of CTSD", "assay_type": "cell-based, human", "settings": "36 h, ECDD-S18 0.1, 1, 2 µM, bafilomycin A1 0.1 µM, vs DMSO"}, "[1]": {"tested_on": "E-cadherin mRNA and protein", "assay": "E-cadherin expression", "assay_type": "cell-based, human", "settings": "Cal-27 and FaDu; 36 h; ECDD-S18 0.1, 1, 2 µM, bafilomycin A1 0.1 µM"}, "cathepsin D (CTSD)": {"tested_on": "cathepsin D (CTSD)", "assay": "Western blot of cathepsin D", "assay_type": "cell-based, human", "settings": "36 h, ECDD-S18 0.1, 1, 2 µM, bafilomycin A1 0.1 µM, vs DMSO", "summary_of_the_method": "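Cal-27 or FaDu seeded 5 × 10^5 cells per 60 mm dish for 24 h, treated 36 h with test compound (0.1, 1, 2 µM), 0.1 µM bafilomycin A1 or DMSO. RIPA lysates run on SDS-PAGE, transferred to PVDF, blocked in 5% milk 1 h. Probed overnight at 4 °C for pro/mature cathepsin D, N-cadherin, GAPDH; HRP secondary, ECL on film. Densitometry normalised to GAPDH, fold change versus untreated.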"}, "[2]": {"tested_on": "HNSCC cell lines (FaDu, Cal-27, and Ca9-22)", "assay": "Cell viability assay", "assay_type": "cell-based, human", "settings": "Cal-27 and FaDu; 1 µM single agent; 48 and 72 h; MTT", "summary_of_the_method": "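Seeded 8 × 10^3 cells/well in 10% FBS medium: MEM for Ca9-22; high-glucose DMEM for FaDu, Cal-27, HaCaT; DMEM/F12 for HK-2. Grown 24 h at 37 °C, 5% CO2, then dosed 24, 48 or 72 h: derivatives 0.001–20 µM, parent glycoside and platinum reference 0.01–50 µM. MTT 0.5 mg/ml 4 h, formazan dissolved in DMSO, A570. IC50 by nonlinear regression. Triplicate, ≥3 independent experiments.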"}, "healthy mice": {"tested_on": "healthy mice", "settings": "cited from earlier work"}, "FaDu spheroids": {"tested_on": "FaDu spheroids", "assay": "Three-dimensional culture, spheroid live/dead staining", "assay_type": "cell-based, human", "settings": "50 µM cisplatin, 72 h", "summary_of_the_method": "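FaDu seeded 500 cells/well in U-bottom ultralow-attachment plates, spheroids formed over 72 h at 37 °C, 5% CO2. Spheroids exposed 72 h to a concentration series of test compound or platinum reference. Stained 1 h with Hoechst 33342 (live) and ethidium homodimer-1 (dead), imaged by high-content system. Read-out: Hoechst/EthD-1 mean fluorescence intensity ratio. One-way ANOVA with Tukey's test.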"}}}
{"smiles": "CO/C1=C\\C(C)=C\\[C@@H](C)[C@@H](O)[C@@H](C)C/C(C)=C/C=C/[C@H](OC)[C@@H]([C@@H](C)[C@@H](O)[C@H](C)[C@@]2(O)C[C@@H](O)[C@H](C)[C@@H](C(C)C)O2)OC1=O", "note": "[bafilomycin A1]", "values": [{"measurement": "LysoTracker red fluorescence intensity relative to DMSO control", "setting": "V-ATPase activity", "result": "significantly decreased"}, {"measurement": "mRNA expression of CTSD", "setting": "CTSD mRNA; Cal-27", "result": "significantly decreased"}, {"measurement": "mRNA expression of CTSD", "setting": "CTSD mRNA; FaDu", "result": "significantly decreased"}, {"measurement": "expression of E-cadherin mRNA and protein", "setting": "[1]", "result": "no effect"}, {"measurement": "protein expression of mature CTSD", "setting": "cathepsin D (CTSD); Cal-27", "result": "downregulated"}, {"measurement": "protein expression of mature CTSD", "setting": "cathepsin D (CTSD); FaDu", "result": "downregulated"}]}
{"smiles": "N.N.[Cl][Pt][Cl]", "note": "[Cisplatin]", "values": [{"measurement": "cell viability", "setting": "[2]", "result": "slight suppression"}, {"measurement": "WBC and RBC levels", "setting": "healthy mice", "result": "marked decrease"}, {"measurement": "body weight loss", "setting": "healthy mice", "result": "30–40%"}, {"measurement": "Live/dead cell ratio (Hoechst 33342 to EthD-1)", "setting": "FaDu spheroids", "result": "significantly reduced"}]}
